Measured values: ChEMBL document CHEMBL4513216, “Probing the Open Global Health Chemical Diversity Library for Multistage-Active Starting Points for Next-Generation Antimalarials” (ACS Infect Dis, 2020)

Assay: Toxicity liver stage against HepG2, at 10uM
Type: cell-based
Set-up: test concentration 10 uM, cell line HepG2-A16-CD81EGFP
Conditions: human, HepG2-A16-CD81EGFP cells; read-out: INHIBITION
Summary of the method: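 Uninfected HepG2-A16-CD81EGFP cells, 3 × 10^3 per well, 1536-well, plated on prespotted compound at 10 μM final, parasite-free screening media added to match infected plates; puromycin 10 μM positive, DMSO 0.5% negative; run in parallel with 48 h PbLuc assay at 37 °C, 5% CO2; viability by CellTiter-Glo luminescence, normalized to controls.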

SMILES | cytotoxicity at 10 µM
O=C(NCCC1=CCCCC1)c1ccc(-n2cccc2)nc1 | -1.46%
CC1CN(c2ncccc2C(=O)N[C@@H]2CCCc3ccccc32)CCN1 (stereo partly drawn) | 10.7%
CNC(=O)c1nc(CC(=O)Nc2cccc(C(F)(F)F)c2)no1 | -6.96%
Cc1nn(-c2ccc(C(=O)O)cc2)c2c1C(C(C)C)SCC(=O)N2 (stereo not drawn) | -3.58%
Cc1ccc(S(=O)(=O)NCCNc2cc(-n3cccc3)ncn2)c(C)c1 | -0.817%
CCN1C(=O)CCC12CCN(S(=O)(=O)c1ccccc1)CC2 | -4.9%
CC(C)C(=O)NC1COC2(CCN(C(=O)c3cccnc3)CC2)C1 (stereo not drawn) | 4.26%
Cn1cccc1C(=O)N1C[C@H]2CN(Cc3cccnc3)C[C@H]2C1 | 3.94%
O=C(C1CCOCC1)N1CC[C@@H](O)[C@@H]1Cc1ccncc1 | -2.36%
CCN(C(=O)c1nc2c(s1)CCCN2Cc1ccccc1)C(C)C | 14.2%
Cc1nc(CNCC2COCc3c(-c4ccoc4)nnn3C2)cs1 (stereo not drawn) | 8.22%
Cc1cc(NCCO)nc(N2CCCC2)c1C#N | -7.02%
Cc1cc(O)c(OCC(=O)/N=c2/[nH]c3c(s2)CCC3)cn1 | 10.4%
CCOC(=O)Cn1cccc(S(=O)(=O)N2CCCC2)c1=O | 13.4%
Cc1n[nH]c2c1C(c1cnn(C)c1)SCC(=O)N2 (stereo not drawn) | 7.7%
CN1C(=O)C(C)(C)COc2cc(NS(=O)(=O)Cc3ccccc3)ccc21 | -7.79%
CN(C)C(=O)N1CCc2c(nnn2C)C1COCc1ccccc1 (stereo not drawn) | -8.39%
CS(=O)(=O)Nc1nn(Cc2ccc(F)cc2)cc1Br | 5.88%
O=C(CCn1ncc2c(Cl)cccc21)NCCCn1cccn1 | 6.25%
Cc1cc(C(=O)NCc2cccs2)nc(N2CCCC2)n1 | -0.438%
COc1ccc(S(=O)(=O)N2CCOC(C)(C(N)=O)C2)cc1 (stereo not drawn) | 5.49%
O=C(C1CC1)N1CCCC(C2=Nc3ccccc3S(=O)(=O)N2)C1 (stereo not drawn) | -1.45%
CCn1c(SC)nnc1C1CCN(C(=O)N2CCCC2)CC1 | -0.78%

SMILES | cytotoxicity at 10 µM
CS(=O)(=O)c1cncnc1C1CCCN(C(=O)NCc2ccccc2)C1 (stereo not drawn) | -0.375%
COCCN(CCOC)c1ncc(C#N)cc1Cl | 2.8%
CC(O)CCN(C)C(=O)Nc1cccc(F)c1 (stereo not drawn) | -6.16%
COc1ccc(CN2CCCC(n3cccn3)C2)c(Cl)c1OC (stereo not drawn) | 4.48%
CSC(C)C(=O)Nc1ccnn1-c1ccccc1C (stereo not drawn) | -12.5%
O=C(NC1(C(=O)NCC2CC2)CCCC1)C1Cc2cc(F)ccc2O1 (stereo not drawn) | 8%
CCCN(C(=O)CN1CCN(CC(C)O)CC1)C1=CCCCC1 (stereo not drawn) | 4.13%
CC(CNC(=O)NCc1ccoc1)N1CCc2sccc2C1 (stereo not drawn) | -4.8%
CN(CC(=O)NCC(CCO)c1ccccc1)C(=O)OC(C)(C)C (stereo not drawn) | -6.58%
CCc1[nH]c(C2(N)CCCCC2)nc(=O)c1C | 7.61%
OCCN(Cc1cccnc1)c1ccc(Cl)cn1 | 31.9%
CS(=O)(=O)CCN1CCc2c(ncn2C2CC2)C1 | -6.06%
Cc1ccc(CNC(=O)C2CCN(C(=O)c3ccccc3)CC2)n1C | 1.2%
Brc1ccc(C2(NCc3noc(C4CC4)n3)CCC2)cc1 | 13.3%
CC(=O)N(C)CC(=O)NC1(c2ccc(Cl)c(Cl)c2)CC1 | -5.57%
Cc1nn(CCO)c(C)c1CNC1CCc2c(F)cccc21 (stereo not drawn) | 4.59%
CCN(CC)S(=O)(=O)N1CCCC1CC(=O)c1cccs1 (stereo not drawn) | 3.62%
CNC(=O)N1CCCCC1CCNS(C)(=O)=O (stereo not drawn) | -3.41%
COc1ccc(C)cc1CC(=O)NC1(C#N)CCOCC1 | 6.18%
CC(C)(C)c1noc(CN2CCN(C(=O)c3ccco3)CC2)n1 | -15.8%
CCC(C)C(=O)NCCCn1nc(C)cc1C (stereo not drawn) | 0.0879%
CS(=O)(=O)CCN(CC1CCCO1)C1CCCC1 (stereo not drawn) | 4.4%
CC(C)C(=O)NCCNC(=O)C(C)OCC(F)(F)F (stereo not drawn) | -5.56%

SMILES | cytotoxicity at 10 µM
O=C(NCC(O)c1ccccc1C(F)(F)F)c1cccnc1 (stereo not drawn) | -2.9%
Cc1cccn2cc(CN3CCCC(c4ccn[nH]4)C3)nc12 (stereo not drawn) | -5.95%
CS(=O)(=O)CCNCc1ccc(OCc2cscn2)cc1 | -136%
O=C1CN(C(=O)C2CCCOC2)CCN1Cc1ccc(Cl)cc1 (stereo not drawn) | -152%
CC(C)CCN(C)C(=O)c1cnc2c(cnn2CC(C)C)c1 | -0.0554%
FC(F)(F)c1cccc(C2(CNCc3cc[nH]c3)CCOCC2)c1 | -6.76%
Cc1cnn(CCNCCCOc2ccc(C#N)cc2)c1 | -0.222%
COc1cc(C(=O)N(Cc2ccco2)C2CC2)cc2c1OCCO2 | 2.35%
Cc1cnccc1N1CCCN(C(=O)CCCn2ccnc2C)CC1 | -5.39%
O=C(Nc1nc(-c2ccccc2)ns1)N1CCN(C(=O)C2CC2)CC1 | -150%
CN(C)C(C(=O)NCCSc1ncn[nH]1)c1cccc(F)c1 (stereo not drawn) | -1.64%
COc1cccc(-n2c(SCC(=O)O)nnc2-c2cn[nH]c2)c1 | -6.76%
Cc1ncsc1CCC(=O)N1CCCC1c1cccnc1 (stereo not drawn) | 13.4%
O=C(O)c1cn(CC2CCCN(c3nccc4occc34)C2)nn1 (stereo not drawn) | -5.17%
CS(=O)(=O)NCc1cc2n(n1)CCCN(Cc1cc3ccccc3o1)C2 | 0.403%
Cn1cccc1C(=O)N1CCCC(Cn2cc(CO)nn2)C1 (stereo not drawn) | 1.85%
CC(C)CN1CCn2nc(CNc3ncnc4[nH]ccc34)cc2C1 | -0.531%
CCCc1nc(CN(CC)C(=O)c2ccc3ncsc3c2)no1 | 9.65%
COc1ccc(C(C)n2ccnc2-c2cc3n(n2)CCCNC3)cc1F (stereo not drawn) | -3.06%
CN(C)c1nc2c(c(N3CCc4c(c(CO)nn4C)C3)n1)CCNC2 | -5.72%
COc1cc(NCc2ccccc2-n2cncn2)nc(N)n1 | -11%
Cc1nc(C)n(CCCn2ccnc2-c2cc3n(n2)CCCNC3)n1 | 3.71%
O=C(CCc1cn[nH]c1)N1C[C@H](CO)C[C@H](CN2CCOCC2)C1 | 2.72%

SMILES | cytotoxicity at 10 µM
COCCC1(CO)CCCN(C(=O)c2cc(Cl)ccc2F)C1 (stereo not drawn) | 4.36%
CCN1CCC(CC(=O)N[C@H](C(=O)O)c2cccc(F)c2F)CC1 | -2.62%
Cc1cnccc1CN(C)C(=O)c1cccc(CCC(C)(C)O)c1 | -3.55%
Cc1nc(NCCSc2nnc(C)s2)c2cccnc2n1 | -0.125%
Cc1ccc(F)cc1CC(=O)N(CCN1CCOCC1)Cc1ccco1 | -3.91%
C[C@@H]1CN(C2CCN(c3ccccc3)CC2)CC[C@@]1(O)C1CCOCC1 | -10.6%
COCCCC1(CO)CCCN(CCS(C)(=O)=O)C1 (stereo not drawn) | -16%
c1cc(NC2CC3(CCN(Cc4cc[nH]n4)C3)C2)ncn1 (stereo not drawn) | -4.71%
COCCc1noc(CN2CCCCC2Cn2cccn2)n1 (stereo not drawn) | -1.3%
CN(C)C(=O)c1cccc(CN2CCOC(Cn3cccn3)C2)c1 (stereo not drawn) | -0.29%
CCc1ccc(C(=O)N2CCCCC2Cn2cccn2)o1 (stereo not drawn) | -6.8%
N#CCCN(C(=O)CN1CCCC1c1ccsc1)c1ccccc1 (stereo not drawn) | -8.42%
CN1CCOC(CN(C(=O)COc2ccccc2)c2nccs2)C1 (stereo not drawn) | -8.18%
Cc1nn(C)c(C)c1C1CCCN1Cc1nc(-c2cccs2)no1 (stereo not drawn) | -9.43%
Cc1nc(C)n(CC2CCCN(Cc3cc(C#N)ccc3F)C2)n1 (stereo not drawn) | -18.3%
CNc1cc(N2CCCC2CNCc2cscn2)ncn1 (stereo not drawn) | -0.426%
Cc1noc(CCCC(=O)NC(C)c2ccc(Cl)s2)n1 (stereo not drawn) | -9.48%
N#Cc1ccccc1N1CCCN(C(=O)CCc2ccco2)CC1 | -8.48%
CN(C)c1cc(CNC(=O)c2cc(F)ccc2F)ccn1 | -8.35%
c1ccc(Cc2noc(CN3CCCC(Cn4cncn4)C3)n2)cc1 (stereo not drawn) | -2.38%
Cc1ncc(C(=O)N2CCCC(n3cccn3)C2)s1 (stereo not drawn) | -5.8%
CN(Cc1nnc2n1CCC2)C(=O)c1ccc2c(c1)OCCO2 | -17.8%
Cc1ccc(-c2ncc(C(=O)NS(C)(=O)=O)s2)c(C)c1 | -8.91%

SMILES | cytotoxicity at 10 µM
COC(=O)c1cc(C(=O)N2CCOCC2(C)C)n(-c2ccccc2)n1 | -10.2%
O=C(Cn1cnnn1)N1CCCCC1Cn1cccn1 (stereo not drawn) | -9.24%
CCCc1noc(CCC(=O)N2CCCC2c2ccsc2)n1 (stereo not drawn) | -11%
CC(NC(=O)N1CCN(c2ccccc2)CC1)c1nncn1C (stereo not drawn) | 2.36%
Cc1nn(C)c(Cl)c1C1CCCN1C(=O)c1nccnc1N (stereo not drawn) | -6.9%
O=C(NCc1ccc(-n2cncn2)nc1)c1ccc2c(c1)CCO2 | -10.2%
O=C(Nc1cccc(F)c1)C1=NOC2(CCNCC2)C1 | 5.19%
O=C(Nc1cccnc1)[C@@H]1C[C@H]2OCC[C@H]2N(Cc2ccsc2)C1 | 2.88%
O=C(Cc1cccs1)N1CCn2cc(Cn3cccn3)nc2C1 | -77.9%
COCC(=O)NC1CC2(CCN(CC3CC3)CC2)Oc2ccccc21 (stereo not drawn) | -2.6%
O=C(C1CCCCC1)N1CCCC2(CCN(c3cnccn3)CC2)C1 | 6.59%
CC(C)c1nc(-c2cc(C(=O)NCCN(C)C)c3ccccn23)cs1 | 4.77%
Cc1nc(CN2CCC3(CCCN(C(=O)c4cnccn4)C3)C2)cs1 (stereo not drawn) | -147%
Cc1noc([C@@H]2CC[C@@H]3[C@@H](CCN3S(=O)(=O)c3cccnc3)O2)n1 | -13.1%
CCOC1COC2(CCN(Cc3ccco3)CC2)C1 (stereo not drawn) | -2.98%
CCN1CC2(CC1=O)CN(Cc1cnn(C)c1)CCN(C(C)=O)C2 (stereo not drawn) | -12.5%
CC(C)C1COC2(CCN(Cc3ccco3)CC2)C1 (stereo not drawn) | -3.57%
COCC(=O)N1CCCn2c(CN3CCOCC3)nnc2C1 | -131%
Cc1ccccc1C(=O)N1C[C@@H]2OCCN(c3ncccn3)[C@@H]2C1 | 29.5%
c1csc(CN2C[C@@H](n3cccn3)[C@H]3OCCC[C@H]32)c1 | 1.63%
CN1CC[C@]2(CN(Cc3nccs3)C[C@H]2c2ccccc2)C1=O | 10.8%
